Screening data: PubChem BioAssay, Johns Hopkins Ion Channel Center
The list is not random: actives were taken first. Their share in the collection is about 3.5%.
MrgX1 ag – agonists of human MrgX1 receptor, primary screen, HEK293 cells, Fluo-4 calcium flux | hit rate 0.44% among 310,000 | AID 588627, 2011 | B-score at 10 µM | Fluo-4 calcium fluorescence, agonist mode; active compounds read high;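 active = calcium response B-score plate-corrected fluorescence ratio at least 3 library SD, with starting fluorescence B-score inside 5 SD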
Target sequence (Q96LB2 whole entry, looked up): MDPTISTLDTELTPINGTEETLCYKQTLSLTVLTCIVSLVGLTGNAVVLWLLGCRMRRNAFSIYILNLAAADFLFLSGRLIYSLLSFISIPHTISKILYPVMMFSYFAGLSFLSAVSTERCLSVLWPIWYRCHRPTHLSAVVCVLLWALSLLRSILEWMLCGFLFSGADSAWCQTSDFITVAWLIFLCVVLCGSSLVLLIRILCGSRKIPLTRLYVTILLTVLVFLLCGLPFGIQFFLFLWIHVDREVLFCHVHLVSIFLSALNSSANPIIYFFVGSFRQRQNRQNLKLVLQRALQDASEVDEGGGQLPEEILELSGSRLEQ
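Material – MrgX1-expressing HEK293 cells · Input – 15,000 cells seeded per well · Dosing – compound as first of three additions · Times – overnight seeding, then 1 h dark dye loading · Measured by – kinetic Fluo-4 NW fluorescence of intracellular calcium · Read-out – B-scored fluorescence response ratio · Benchmarks – positive and negative control wells on each plate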
RGS4 pot – RGS4 potentiators or activators, primary screen, cell-based, HEK293 M3R inducible RGS4, calcium flux. carbachol calcium flux Fluo4; active compounds read low. B-score at 10 µM. hit rate 0.92% among 310,000;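 active = B-score of the integrated calcium signal more than 4 SD below the library mean, with starting fluorescence not abnormally high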;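 note: negative B-score means reduced calcium response which marks RGS4 activation or potentiation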
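Material: Inducible-RGS4 HEK293 cells carrying M3 receptor; also added: carbachol at ECmax as muscarinic agonist stimulus; incubation: compound preincubation 20 min at room temperature before agonist; signal: Fluo4-AM (2 µM) calcium-flux fluorescence, kinetic read; measure: integrated calcium ratio converted to B score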
MrgX1 antag – antagonists of human MrgX1 receptor, primary screen, HEK293 cells, Fluo-4 calcium flux. Mas-related G-protein coupled receptor member X1 (Homo sapiens), Q96LB2. BAM8-22 antagonism; active compounds read low. B-score at 10 µM. hit rate 1.3% among 310,000. AID 588676, 2011;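 active = calcium-response B-score plate-corrected more than 3 library SD below zero, starting fluorescence within 5 deviations, no agonist response on first addition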;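 note: peak minus trough fluorescence over baseline after final BAM8-22 challenge near maximal dose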
MrgX1 PAM – positive allosteric modulators of MrgX1, primary screen, HEK293 cells, Fluo-4 calcium flux | Mas-related G-protein coupled receptor member X1 (Homo sapiens), Q96LB2 | FDSS; active compounds read high | AID 588675, 2011 | hit rate 0.63% among 310,000 | B-score at 10 µM;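 active = plate-corrected calcium response at least 3 library SD above typical, normal starting fluorescence, not activating the receptor alone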;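 note: compound read alongside a low EC10 to EC30 dose of BAM8-22 agonist; peak minus trough fluorescence over baseline measured at the second addition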
RGS4 block – RGS4 inhibitors, primary screen, cell-based, HEK293 M3R inducible RGS4, calcium flux; Regulator of G-protein signaling 4 (Homo sapiens), P49798; Fluo-4 calcium flux; active compounds read high; triggered by carbachol at its EC20; B-score at 10 µM; hit rate 0.45% among 310,000; AID 463165, 2010;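 active = B-score, a plate-corrected calcium signal, over three deviations above library mean, with baseline fluorescence within five deviations of library mean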;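 note: RGS4 expression induced by doxycycline in cells with stable M3 receptor; B-score is computed from the integrated fluorescence ratio over baseline after carbachol; higher B-score means a larger calcium signal and so more RGS4 inhibition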
Target sequence (P49798 whole entry, looked up): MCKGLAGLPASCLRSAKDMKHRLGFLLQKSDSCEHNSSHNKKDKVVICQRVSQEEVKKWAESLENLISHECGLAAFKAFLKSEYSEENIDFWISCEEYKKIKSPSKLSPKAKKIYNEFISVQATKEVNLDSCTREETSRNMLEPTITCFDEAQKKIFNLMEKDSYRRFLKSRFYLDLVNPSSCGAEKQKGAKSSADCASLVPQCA
A number is an active result; 0 = inactive; - = not tested or not shown.

SMILES	MrgX1 ag	RGS4 pot	MrgX1 antag	MrgX1 PAM	RGS4 block
CC(=O)c1c(C)[nH]c(C(=O)COc2cc(C)ccc2C(C)C)c1C	0	0	0	0	0
Cc1ccc(NC(=O)C2C3/C=C\CCCCC32)cc1 (centres undefined)	0	0	0	0	0
O=C1OC(c2ccc(F)cc2)=C/C1=C\c1ccc([N+](=O)[O-])o1	0	0	-7.82	0	0
COc1ccc(NC(=O)CCOc2ccccc2)cc1	0	0	0	0	0
CCOC(=O)c1ccc(N=c2sc(C(=O)OC)cc(=O)n2CCCN2CCOCC2)cc1	0	0	0	0	0
COc1ccc(Cl)cc1NC(=O)COC(=O)CCCN1C(=O)c2ccccc2C1=O	0	0	0	0	0
COc1ccc(-c2csc3ncnc(NCCO)c23)cc1	0	0	0	0	0
COC1(OC)C(/C=C/c2ccc(Cl)cc2)C(C#N)(C#N)C1(OC)OC (centres undefined)	0	0	0	8.5	0
Cc1sc(NC(=O)C2CCCCC2C(=O)O)c(C(N)=O)c1-c1ccc(C(C)C)cc1 (centres undefined)	54	0	0	0	0
c1ccc(C[n+]2ccc3ccccc3c2)cc1	0	-7.9	0	0	0
CN(C)c1ccc(N=C/C=C2\N(C)c3ccccc3C2(C)C)cc1	0	0	0	7.2	0
O=[N+]([O-])c1ccc(OCC(O)CNC2CCCC2)cc1 (centres undefined)	28	0	0	0	0
CC(C)(C)C(=O)NC(=S)NNC(=O)c1ccc(Cl)cc1Cl	0	-7	0	0	0
COCCn1c(SCCCc2ccccc2)nc2c1c(=O)[nH]c(=O)n2C	0	0	0	0	0
O/N=C/c1nc2cc(Cl)ccc2o1	0	0	0	9.4	0
CCN1C(=O)/C(=C/N2CCc3ccccc32)SC1=S	33.9	0	0	0	0
COc1cc2[nH]c(=S)nc(NCCC(C)C)c2cc1OC	0	0	0	0	0
NC(=O)c1ccc[n+]([C@H]2O[C@@H](COP(=O)([O-])OP(=O)(O)OC[C@H]3O[C@@H](n4cnc5c(N)ncnc54)[C@H](O)[C@@H]3O)[C@H](O)[C@@H]2O)c1	34	-	0	0	-
O=C(CN1CCC(NC(=O)c2ccccc2)CC1)NCc1ccccc1F	0	0	0	0	0
COc1cccc(C2c3[nH]c4ccccc4c3CCN2Cc2cccn2-c2ncccn2)c1 (centres undefined)	0	0	0	0	0
CCC[N+]1(CC#CC(O)(c2ccccc2)C2CCCCC2)CCCCC1 (centres undefined)	0	-8.2	0	0	0
N#CC(=C=[N-])C1=C(C#N)C(c2ccccc2F)C([n+]2ccccc2)C(O)(C2CC2)N1 (centres undefined)	48	0	0	0	0
Cc1cc(C=C2C(=O)c3ccccc3C2=O)c(C)n1-c1ccc(C(=O)O)cc1	0	0	0	0	0
O=C(CSc1nnc(-c2ccc(S(=O)(=O)N3CCCC3)cc2)n1CC1CCCO1)NC1CC1 (centres undefined)	0	0	0	0	0
COC(C(=O)Nc1ccc(NC(=O)C(OC)c2ccccc2)cc1)c1ccccc1 (centres undefined)	0	0	0	0	0
SMILES	MrgX1 ag	RGS4 pot	MrgX1 antag	MrgX1 PAM	RGS4 block
NS(=O)(=O)c1ccc(N/N=C/c2ccccc2Br)cc1	0	0	0	6.8	0
CC(=O)Nc1ccc(CN2CCCCCCC2)cc1	0	0	0	0	0
CCN1C(=O)[C@@H]2Cc3c([nH]c4ccccc34)C(c3ccc(OC)cc3)N2C1=S (some centres undefined)	0	0	-4.5	0	0
Cc1cc(/C=c2\sc3nc4ccccc4n3c2=O)c(C)n1-c1ccc(C(=O)O)cc1	-	-7.3	-	-	0
Cc1nnc(N/N=C/c2ccc(Br)cc2)n1N	0	0	0	18	0
Cc1nnc(NC(=O)COc2ccccc2)s1	0	0	0	0	0
CCn1c(=O)c(C(=O)NNC(=O)c2ccc(Cl)cc2Cl)c(O)c2ccccc21	69	-7.8	0	0	0
CCC(C)N(C(=O)COc1ccccc1C(=O)NCc1ccccc1)C1CCS(=O)(=O)C1 (centres undefined)	0	0	-6.2	0	0
CCS(=O)(=O)n1nc(C(=O)N2CCOCC2)nc1N	0	0	0	0	0
Cc1ccc(S(=O)(=O)Nc2cccc(C(=O)NCC(c3ccccc3)N(C)C)c2)cc1F (centres undefined)	0	-7.5	0	0	0
CN1CCc2c(sc(NC(=O)c3ccc(S(=O)(=O)N4CCCCCC4)cc3)c2C(N)=O)C1	32	0	0	0	0
COc1ccc(-c2nnc(SCc3cc(C)cc(C)c3)o2)cc1	0	-7.2	0	0	0
O=C(CSc1ccc(F)cc1)Nc1ccccc1N1CCOCC1	0	0	0	0	0
O=C1/C(=C\c2ccc(Br)cc2)SC(=S)N1NS(=O)(=O)c1ccccc1	0	0	0	0	0
Cc1ccc(NC(=O)c2cccc(NC(=O)/C=C/c3ccco3)c2)cc1C	0	-9.62	0	0	0
Cc1ccc(C2c3c(-c4ccccc4O)n[nH]c3C(=O)N2Cc2ccncc2)cc1 (centres undefined)	0	0	0	0	0
c1ccc2c(c1)[nH]c1c(N3CCC4(CC3)OCCO4)ncnc12	0	0	0	0	0
CC1CCCCN1CC(=O)Nc1ccc2c(c1)OC(F)(F)O2 (centres undefined)	0	0	0	0	0
O=[N+]([O-])c1ccc(N2CCC(=NOCc3ccc(Cl)cc3)CC2)cc1	0	-8.2	0	0	0
CCc1ccc(S(=O)(=O)/N=C2/C=C(Sc3ncn[nH]3)C(=O)c3ccccc32)cc1	0	-	0	7	-
Cn1nc(C(=O)NCc2ccccc2)c2ccccc2c1=O	0	0	0	0	0
O=C(NCc1ccccc1)C1COc2ccccc2O1 (centres undefined)	0	0	0	0	0
CC(C)CNC(=S)NC(=O)c1ccc([N+](=O)[O-])cc1	0	0	0	10.4	0
Cc1cccc(-c2noc(CNS(=O)(=O)c3ccccc3)n2)c1	0	0	0	0	0
O=C(O)C(Cc1ccccc1)NS(=O)(=O)c1ccc2c(c1)OCCO2 (centres undefined)	0	0	0	0	0
SMILES	MrgX1 ag	RGS4 pot	MrgX1 antag	MrgX1 PAM	RGS4 block
O=[N+]([O-])c1ccc(OCCCCCN2CCOCC2)cc1	0	0	0	0	0
Cc1ccc(C(=O)/C=C/N(C)C)o1	0	0	0	0	0
CCOC(=O)C1=NNC(C(=O)c2ccc(Cl)cc2)C1c1ccccc1 (centres undefined)	0	0	0	0	0
O=S(=O)(O)c1cc(O)c2c(O)c(N=Nc3cc(Cl)ccc3O)c(S(=O)(=O)O)cc2c1	0	0	0	0	0
CCc1nnc(NS(=O)(=O)c2ccc(NC(=S)NC(=O)/C=C/c3ccc(C(C)C)cc3)cc2)s1	0	-9.7	0	0	0
O=C(N/N=C/c1sc2ccccc2c1O)c1cccc2ccccc12	0	0	-4.83	0	0
